HUVEC inhibit: inhibitors of human endothelial cell proliferation. HUVEC proliferation, CellTiter-Glo luminescence, 72 h; stronger effect = lower value. viability, % at 10 µM (by protocol). actives 1.1% (n = 86,000);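 active means viability at or below 30%; inactive means viability above 30%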
HCT116 bCat-KO: beta-catenin-lacking colon tumor cell growth suppression | HCT116 beta-catenin knockout viability, CellTiter-Glo, 60 h; stronger effect = lower value | viability, % at 10 µM | actives 1.5% (n = 140,000) | AID 818;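 active means viability at or under a set limit, the compound median less 4 SD, cut at about 6% in these data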
Fibroblast inh: blocks proliferation of human lung fibroblasts; LL 47 human lung fibroblast viability, ATP luminescence; stronger effect = lower value; viability, % at 10 µM; actives 1.1% (n = 85,000); AID 719;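 active means viability at or below 50% in the single dose screen; inactive means viability above 50%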;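 further: compound exposure lasted 72 h before the ATP readout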
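Signal: luminescent ATP detection, CellTiter-Glo; assay system: LL 47 human lung fibroblasts; input: 1,150 cells/well; incubation: overnight cell rest, 72 h compound treatment at 37 °C; measure: % viability versus median cells-only luminescence; medium: IMEM growth medium with 15% fetal bovine serum; dosing: compound addition at 0.1% DMSO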
HCT116 PTEN-null: suppresses growth of cells with PTEN deletion; HCT116 PTEN-null viability, CellTiter-Glo, 60 h; stronger effect = lower value; viability, % at 10 µM; actives 1.2% (n = 140,000);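 active means viability at or below a set limit, 4 SD under the median of all tested compounds, cut at about 3.7% in these data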;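 further: PTEN knockout HCT116 line with beta catenin targeted HCT116 as companion control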
H69AR growth 86K: blocks growth of human H69AR lung tumor cells. H69AR lung tumor viability, ATP luminescence, 72 h; stronger effect = lower value. viability, % at 10 µM. actives 6% (n = 85,000). AID 598;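 active means viability at or below 40%; inactive means viability above 40%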;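 further: multidrug resistant small cell line overexpressing MRP-1 efflux transporter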
Hits are given with their value; 0 = inactive; - = not tested or not shown. Shown is part of a subset that was picked to be rich in hits.

SMILES | HUVEC inhibit | HCT116 bCat-KO | Fibroblast inh | HCT116 PTEN-null | H69AR growth 86K
CN(C)CCCn1c(SCC(=O)N2c3ccccc3Sc3ccccc32)nc2ccccc2c1=O | - | 1.6 | - | 1.7 | -
CN(C)CCCN1c2ccccc2Sc2ccccc21 | 0 | 0 | 0 | 0 | 0
COc1cc(C(=O)Nc2cccc(-c3nc4cc(C)ccc4o3)c2C)cc(OC)c1OC | 0 | 0 | 0 | 0 | 0
CCN(CC)S(=O)(=O)c1cccc(-c2nnc(SCc3nc4ccccc4s3)o2)c1 | 0 | 0 | 0 | 0 | 35.3
CC(C)(C)OC(=O)N[C@@H](Cc1ccccc1)c1nnc(S(=O)(=O)Cc2cccc(F)c2)o1 | 0 | 0 | 20 | 0 | 1.0
CCOC(=O)N1CCN(C(=O)c2cc(-c3ccc(OCC)cc3)nc3ccccc23)CC1 | 0 | 0 | 0 | 0 | 16
COc1ccc(OC)c(N2C(N)=C(C#N)C(c3ccc(OC)c(O)c3)C3=C2CC(C)(C)CC3=O)c1 (centres undefined) | 0 | - | 0 | - | 16
CCOC(=O)c1sc(N2N=C(C)/C(=C\c3ccc(OCC(=O)OC)cc3)C2=O)nc1C | - | 0 | - | 0 | -
COc1ccccc1Cn1c(/C=C/c2ccccc2)nc2ccccc21 | - | 0 | - | 0 | -
CC(=O)Nc1ccc(S(=O)(=O)NNC(=O)c2cc3c4ccccc4n(C)c3s2)cc1 | - | 0 | - | 0 | -
COC(=O)CSC1=C(C#N)C(c2cccc(F)c2)CC(=O)N1 (centres undefined) | 0 | 0 | 0 | 0 | 28.4
Cc1ccc(CNC(=O)COC(=O)c2ccc(Cl)c(N)c2)cc1 | - | 0 | - | 0 | -
C=CCOc1ccc(/C=N/NC(=O)C(=O)Nc2ccccn2)cc1OC | - | 0 | - | 0 | -
Nc1ccc(N2CCCCCC2)cc1 | 0 | 0 | 0 | 0 | 2.1
Cc1cc(NC(=O)c2ccc3c(c2)OCCO3)no1 | 0 | 0 | 0 | 0 | 33.6
COc1ccc(N(C(=O)C(C)C)S(=O)(=O)c2cccs2)cc1 | 0 | 0 | 0 | 0 | 17
COc1ccc(OC)c(NC(=O)C2COc3ccccc3O2)c1 (centres undefined) | 0 | 0 | 0 | 0 | 0
C=CCn1c(SCc2csc(C)n2)nc2sc3c(c2c1=O)CCCC3 | 0 | 0 | 0 | 0 | 0
Cc1ccc2oc(-c3cccc(NC(=O)c4cc(-n5cnnc5)ccc4Cl)c3)nc2c1 | 0 | 0 | 0 | 0 | 10.7
COc1ccc(-c2nnc3c4ccccc4c(C)nn23)cc1 | 0 | 0 | 0 | 0 | 32.4
COc1ccc(NC(=O)CC#N)cc1OC | 0 | 0 | 0 | 0 | 0
CCn1cc(Cl)c(C(=O)N2N=C(c3ccc4ccccc4c3)CC2c2ccccc2O)n1 (centres undefined) | - | 0 | - | 0 | -
S=c1[nH]nc(COc2ccc(Cl)cc2)n1C1CCCCC1 | 0 | 0 | 0 | 0 | 0
O=C(Nc1ccc(O)c(-c2nc3ccccc3s2)c1)c1cc(=O)c2ccccc2o1 | - | 0 | - | 0 | -
C=CCOc1cccc(C2c3c(oc4ccccc4c3=O)C(=O)N2c2ccccn2)c1 (centres undefined) | 0 | 0 | 0 | 0 | 26.3
SMILES | HUVEC inhibit | HCT116 bCat-KO | Fibroblast inh | HCT116 PTEN-null | H69AR growth 86K
COc1ccc(OC)c(N=CC2=C(O)CC(C)(C)CC2=O)c1 | 0 | 0 | 0 | 0 | 0
Cn1c(N2CCCCC2)nc2c1c(=O)n(Cc1cccc(Br)c1)c(=O)n2C | 0 | 0 | 0 | 0 | 34
CCOC(=O)c1ccc(Nc2nc(C)cc(=O)[nH]2)cc1 | 0 | 0 | 0 | 0 | 0
COc1cc(-c2ncc3ccccn23)cc(OC)c1OC | - | 0 | - | 0 | -
CC1=C(C)CS(=O)N(S(=O)(=O)c2ccc(Cl)cc2)C1 (centres undefined) | 0 | 0 | 47 | 0 | 0
CCOC(=O)N1CCC(NC(=O)c2ccc3c(c2)N(Cc2ccc(C)cc2)CCS3)CC1 | 0 | 0 | 0 | 0 | 38
O=C(CSc1nnc2scc(-c3ccccc3)n12)Nc1nsc(-c2ccccc2)n1 | 0 | 0 | 0 | 0 | 38
COc1ccc(CCN2C(=O)CN(Cc3ccccc3)CC2=O)cc1OC | - | 0 | - | 0.1 | -
Nc1ccc(-c2nc3c(Cl)cc(N)cc3[nH]2)cc1 | 0 | 0 | 0 | 0 | 31
O=C(Nc1nnc(SCC(=O)N2CCOCC2)s1)c1ccccc1 | - | 0 | - | 0 | -
Cc1ccc(CN2CCC(c3nc4ccc(Cl)cc4[nH]3)CC2)cc1 | - | 0 | - | 0 | -
CC(=O)Nc1ccc2nc(-c3cccs3)[nH]c2c1 | 0 | 0 | 0 | 0 | 0

Assay outcomes deposited in PubChem BioAssay by SRMLSC.
